The species entered for data set [1] is Homo sapiens. Description: Selectivity ratio of IC50 for human TRKC to IC50 for human NIK.
The test system of data set [2] is Mus musculus. Description: Suppression of IMQ-induced psoriasis in C57 mouse assessed as reduction in spleen index at 60 mg/kg, ig administered once daily starting from day 3 post IMQ-challenge and measured 2 days post-last dose of IMQ. The data set is classed as functional, organism-based. Summed up: (§1)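 IMQ-induced C57 mice (5% cream daily 7 days; i.g. daily from day 3 at the stated dose, n = 6). Spleen weighed per mouse at end of study.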

In data set [3] the target is Mitogen-activated protein kinase kinase kinase 14 (Mus musculus) (UniProt Q9WUL6). Description: In vivo inhibition of NIK in C57 mouse model of IMQ-induced psoriasis assessed as reduction in NF-kappaB signalling in back skin by measuring decrease in mRNA IL-10 level at 60 to 120 mg/kg, po administered starting from day 3 post IMQ-challenge and measured 2 days post-last dose of IMQ by qPCR analysis. The format is functional, organism-based. Summed up: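 IMQ psoriasis model: 5% imiquimod cream applied to C57 mouse back skin once daily for seven days; oral dosing 60 or 120 mg/kg once daily from day 3, n = 6 per group. Back-skin mRNA measured by qPCR.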
Sequence of Mitogen-activated protein kinase kinase kinase 14 (Mus musculus) (Q9WUL6 whole entry): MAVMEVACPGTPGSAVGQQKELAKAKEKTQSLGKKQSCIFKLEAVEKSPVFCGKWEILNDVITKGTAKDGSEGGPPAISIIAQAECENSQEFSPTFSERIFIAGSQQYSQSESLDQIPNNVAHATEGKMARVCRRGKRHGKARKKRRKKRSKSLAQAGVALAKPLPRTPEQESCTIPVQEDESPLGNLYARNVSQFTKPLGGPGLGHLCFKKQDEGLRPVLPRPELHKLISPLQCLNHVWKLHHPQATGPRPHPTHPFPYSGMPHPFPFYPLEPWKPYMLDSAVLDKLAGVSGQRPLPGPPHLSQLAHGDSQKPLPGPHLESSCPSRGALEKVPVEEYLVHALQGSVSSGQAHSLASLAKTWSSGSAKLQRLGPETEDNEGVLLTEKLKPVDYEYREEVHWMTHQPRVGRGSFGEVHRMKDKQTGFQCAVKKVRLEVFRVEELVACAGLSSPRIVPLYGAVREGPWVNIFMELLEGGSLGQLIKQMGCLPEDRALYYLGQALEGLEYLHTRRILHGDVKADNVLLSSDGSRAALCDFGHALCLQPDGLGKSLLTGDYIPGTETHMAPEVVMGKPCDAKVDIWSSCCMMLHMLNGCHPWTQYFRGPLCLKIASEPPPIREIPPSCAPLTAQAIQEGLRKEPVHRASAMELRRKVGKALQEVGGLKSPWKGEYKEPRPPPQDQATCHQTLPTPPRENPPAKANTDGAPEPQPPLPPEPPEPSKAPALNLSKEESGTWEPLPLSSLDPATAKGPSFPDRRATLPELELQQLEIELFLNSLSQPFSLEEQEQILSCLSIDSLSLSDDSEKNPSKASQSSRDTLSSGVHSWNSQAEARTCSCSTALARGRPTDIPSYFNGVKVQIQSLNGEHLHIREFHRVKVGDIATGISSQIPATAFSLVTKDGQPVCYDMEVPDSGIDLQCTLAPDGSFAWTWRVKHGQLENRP
In general terms: In qPCR the cycle at which signal appears reflects the starting amount.

Data set [4] deals with Mus musculus. The experiment in a line: Suppression of epidermal and dermal cell proliferation in C57 mouse model of IMQ-induced psoriasis assessed as reduction in Ki67 expression in back skin psoriatic lesions at 120 mg/kg, ig administered starting from day 3 post IMQ-challenge and measured 2 days post-last dose of IMQ by immunohistochemical analysis relative to control. The data set is classed as functional. The following applies: C57, topical. In outline: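 C57 mice given 5% imiquimod cream on back skin q.d. for seven days. Gavage q.d. at 60 or 120 mg/kg from day 3, n = 6 per group. Back-skin frozen sections (6 µm) stained for Ki67 by IHC. % Ki67+ of total cells quantified and normalized to IMQ-only model group. Two-tailed t-test, mean ± SD.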

The nature of data set [5]: Elimination half life in rat liver microsomes incubated for 10 mins followed by potassium phosphate buffer addition and measured after 5 to 60 mins by LC-MS/MS analysis. The format is ADME, Microsome. The following applies: read-out: beta t1/2. In outline: (§2)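 Rat, dog, monkey or human liver microsomes pre-incubated with compound at 37 °C for 10 min; reaction started after pre-warming and stopped at 5, 15, 30, 60 min with chilled quench containing tolbutamide and labetalol. No-cofactor control in 100 mM potassium phosphate for 60 min. LC-MS/MS analysis; first-order fit: k = −slope, T1/2 = 0.693/k, CLint = k/microsomal protein concentration.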

The species entered for data set [6] is Homo sapiens. The experiment in a line: Selectivity ratio of IC50 for human JAK3 to IC50 for human NIK.
Data set [7] deals with Mus musculus. The experiment in a line: Suppression of IMQ-induced psoriasis in ig dosed C57 mouse assessed as reduction in serum TNFalpha level administered once daily starting from day 3 post IMQ-challenge and measured 2 days post-last dose of IMQ by ELISA. The format is functional, organism-based. Summed up: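 Psoriasis-like dermatitis induced by 5% imiquimod cream on back skin of C57 mice, q.d. for seven days. Oral (i.g.) dosing q.d. at 60 or 120 mg/kg from day 3 to study end, n = 6 per group. At end, blood held at 4 °C for 12 h, then centrifuged. Serum TNFα measured by ELISA. Mean ± SEM.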

The target of data set [8] is Mitogen-activated protein kinase kinase kinase 14 (Mus musculus) (UniProt Q9WUL6). Description: Inhibition of NIK in mouse J774 cells assessed as reduction in LPS-induced TNFalpha mRNA level by SYBR green dye-based quantitative PCR analysis. The format is cell-based. In outline:
(§3)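 LPS-stimulated J774 macrophages; mRNA quantified by qPCR using 4 µL cDNA plus 16 µL master mix per reaction. Mean ± SD of three biological replicates; significance by two-tailed Student's t-test against the model group.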

Data set [9] has as its system Mus musculus. Description: Protection against IMQ-induced dermatitis in C57 mouse model of psoriasis assessed as reduction in dermal scales at 120 mg/kg, ig administered once daily starting from day 3 post IMQ-challenge and measured 2 days post-last dose of IMQ. The format is functional, organism-based. In outline: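 C57 mice given 5% imiquimod cream on the back once daily for 7 days; intragastric dosing 60 or 120 mg/kg once daily from day 3 to end, n = 6 per group. Dorsal skin phenotype assessed by imaging.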

Data set [10] is described as follows: Intrinsic clearance in human liver microsomes assessed per mg of protein incubated for 10 mins followed by potassium phosphate buffer addition and measured after 5 to 60 mins by LC-MS/MS analysis. The following applies: read-out: CLH. The data set is classed as ADME, Microsome. Summed up:
as §2

Data set [11] is described as follows: Elimination half life in monkey liver microsomes incubated for 10 mins followed by potassium phosphate buffer addition and measured after 5 to 60 mins by LC-MS/MS analysis. The data set is classed as ADME, Macaca mulatta, Microsome. The following applies: rhesus monkey, read-out: beta t1/2. Summed up: as §2
Background: Liver microsomes are vesicles of endoplasmic reticulum, rich in cytochrome P450 enzymes.

A short description of data set [12]: Intrinsic hepatic clearance in dog. The data set is classed as ADME, Canis lupus familiaris. The following applies: in vivo. Summed up:
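Scaled from microsomal intrinsic clearance: CLint,in vitro × microsomal protein per g liver × liver weight per kg body weight.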

Data set [13] in a line: Half life in Sprague-Dawley rat at 1 mg/kg, iv administered as single bolus dose by LC-MS/MS analysis. The format is ADME, organism-based. As to conditions: in vivo.
Data set [14] is filed under the species Homo sapiens. Description: Selectivity ratio of IC50 for human JAK1 to IC50 for human NIK.
Data set [15] in a line: AUC (0 to infinity) in Sprague-Dawley rat at 1 mg/kg, iv administered as single bolus dose by LC-MS/MS analysis. The format is ADME, organism-based. The following applies: in vivo. On the set-up: dose 1 mg/kg, time infinity, route intravenous. Summed up:
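Single IV bolus in SD rats, 3 per group, in DMSO:PEG200:saline 20:20:60 (v/v/v), 0.2 mg/mL. Plasma protein-precipitated with ACN containing internal standards, then quantified by LC-MS/MS. AUC0-∞ from concentration-time profiles by linear trapezoidal rule, noncompartmental analysis. Mean ± SD of three rats.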

Data set [16] in a line: AUC (0 to infinity) in Sprague-Dawley rat at 10 mg/kg, po administered via gavage by LC-MS/MS analysis. The format is ADME, organism-based. Details: dose 10 mg/kg, time infinity, route oral. The following applies: in vivo. In outline: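 Single oral gavage in SD rats, 3 per group, as a suspension in saline with 0.5% CMC-Na and 0.2% Tween 80, 1 mg/mL. Plasma protein-precipitated with ACN containing internal standards, then LC-MS/MS. AUC0-∞ by linear trapezoidal rule, noncompartmental analysis. Mean ± SD of three rats.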

Data set [17] has as its system Mus musculus. The experiment in a line: Suppression of IMQ-induced epidermal acanthosis in ig dosed C57 mouse model of psoriasis assessed as reduction in epidermal thickness administered once daily starting from day 3 post IMQ-challenge and measured 2 days post-last dose of IMQ by hematoxylin-eosin staining based confocal laser scanning microscopy. The data set is classed as functional, organism-based. In outline:
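IMQ-induced C57 mice (5% cream 7 days; 60 or 120 mg/kg i.g. daily from day 3, n = 6). Formalin-fixed, paraffin-embedded back skin cut at 3 µm and H&E stained. Epidermal thickness measured in six randomly chosen fields; blind evaluation by two pathologists.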

In data set [18] the test system is Mus musculus. The experiment in a line: Suppression of IMQ-induced psoriasis in C57 mouse assessed as reduction in spleen index at 120 mg/kg, ig administered once daily starting from day 3 post IMQ-challenge and measured 2 days post-last dose of IMQ. The data set is classed as functional, organism-based. In outline:
as §1

The nature of data set [19]: Elimination half life in dog liver microsomes incubated for 10 mins followed by potassium phosphate buffer addition and measured after 5 to 60 mins by LC-MS/MS analysis. The data set is classed as ADME, Canis lupus familiaris, Microsome. The following applies: read-out: beta t1/2. Summed up:
as §2

Data set [20] is described as follows: Half life in Sprague-Dawley rat at 10 mg/kg, po administered via gavage by LC-MS/MS analysis. The format is ADME, organism-based. The following applies: in vivo.
For another data set, the system named is J774. The experiment in a line: Antiinflammatory activity in mouse J774 cells assessed as reduction in LPS-induced IL-1 beta mRNA level by SYBR green dye-based quantitative PCR analysis. The format is functional, cell-based. Summed up:
as §3

The species entered for data set [21] is Homo sapiens. The experiment in a line: Selectivity ratio of IC50 for human LRRK2 to IC50 for human NIK.

Activity calls are given as the source filed them. No cut-off for these calls is given here.

For the molecule `CC(O)(C#Cc1ccc(N2CCOCC2)c(Nc2ncnc3[nH]ccc23)c1)c1nccs1` (racemic), the Ratio IC50 in the data set filed under Homo sapiens [1], in the data set filed under Homo sapiens [6], in the data set listed under Homo sapiens [14] and in the data set filed under Homo sapiens [21] was 4 to 20 each time. The inhibition result (in the data set with Mus musculus [2]; in data set [3]; in [8]; in the data set on Mus musculus [18]) was “Active” in each case. Moreover, the inhibition in vivo at 120 mg/kg in the data set with Mus musculus [4] stood at 83%. Besides, the half-life in [5] was 30.8 min; in data set [11], 18 min; in data set [13] it was 56.6 min; in [19], 32.4 min; in [20], 83.4 min. For the same molecule, the inhibition result in the data set with Mus musculus [7] and in the data set on Mus musculus [17] was “Dose-dependent effect” each time. Also, the outcome in the data set with Mus musculus [9] and with J774 was Active. The microsomal CLint in [10] turned out to be 32.4 µL/min/mg. Moreover, the CLH in data set [12] turned out to be 3.74 L/h/kg. For the same molecule, the AUC(0-inf) came out at 0.419 µg·h/mL in [15] and 2.68 µg·h/mL in data set [16].

For orientation: inhibition in vivo means the percentage by which the read-out fell short of the control. Broadly, the AUC(0-inf) is the area under the concentration-time curve extrapolated to infinity.

For the origin of these results see ChEMBL document CHEMBL4616671, “Identification of N-Phenyl-7H-pyrrolo[2,3-d]pyrimidin-4-amine Derivatives as Novel, Potent, and Selective NF-κB Inducing Kinase (NIK) Inhibitors for the Treatment of Psoriasis” (J Med Chem, 2020).
